High-throughput results (PubChem BioAssay)
L929 necroptosis – L929 zVAD cell death inhibition. L929 zVAD necroptosis rescue, ATP luminescence, 24 h; with zVAD 60 µM. 220,000 tested, 0.38% active. viability rescue, % at 10 µM;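 active = activation, scaled between plate controls, above about 75%, limit read from the data; inactive = activation under that limit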
TNF death inh – TNF-alpha cell death inhibition in Jurkat FADD-/- cells; Jurkat FADD-/- TNF necroptosis rescue, ATP luminescence, 24 h; 0 = TNF only, 100 = no-TNF cells; activation (protection from cell death), % at 10 µM; 220,000 tested, 0.068% active;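 active = activation, meaning protection from cell death, of at least 50% relative to plate controls; inactive = activation below 50%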;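 also: necroptosis triggered by 40 ng/mL TNF-alpha added together with compound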
Furin inh – human furin inhibition; AID 463115; purified furin, fluorogenic substrate cleavage; 220,000 tested, 0.061% active; inhibition, % at 20 µM or 30 µM; in the data active = inhibition above about 25%
Target sequence (P09958 108-714 limits assumed): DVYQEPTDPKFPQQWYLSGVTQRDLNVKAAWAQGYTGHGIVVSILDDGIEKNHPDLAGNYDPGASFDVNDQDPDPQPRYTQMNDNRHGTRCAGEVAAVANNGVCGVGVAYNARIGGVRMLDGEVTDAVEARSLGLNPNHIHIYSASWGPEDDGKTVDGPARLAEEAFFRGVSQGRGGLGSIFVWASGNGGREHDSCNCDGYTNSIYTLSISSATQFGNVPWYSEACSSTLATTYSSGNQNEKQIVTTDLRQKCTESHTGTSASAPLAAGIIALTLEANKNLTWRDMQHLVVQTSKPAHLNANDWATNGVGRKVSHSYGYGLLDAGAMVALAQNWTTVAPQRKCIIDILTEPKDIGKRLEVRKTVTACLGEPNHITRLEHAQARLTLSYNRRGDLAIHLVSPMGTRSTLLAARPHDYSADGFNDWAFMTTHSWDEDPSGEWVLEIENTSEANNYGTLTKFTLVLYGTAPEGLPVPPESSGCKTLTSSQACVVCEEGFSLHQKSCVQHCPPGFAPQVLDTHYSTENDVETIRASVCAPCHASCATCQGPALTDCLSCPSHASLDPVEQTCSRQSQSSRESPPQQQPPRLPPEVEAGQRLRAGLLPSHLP
Dynein transport – blocks dynein driven cargo transport along microtubules; 3617.4 mouse cells, GR-EGFP nuclear translocation imaging; test concentration mostly 20 µM; stimulated with dexamethasone, 1 µM; stronger effect = lower value; z-score, hits read low; 220,000 tested, 0.47% active;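 active = plate z-score of nuclear minus cytoplasmic receptor signal below a set negative limit, without overly bright fluorescence or cell loss, cut at about -3.5 in these data, passing the limit was not always enough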;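 also: z-score of nuclear minus cytoplasmic ring GR-EGFP intensity difference per well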
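Buffer or medium: tet-free, stripped-serum medium; Also added: dexamethasone, 1.0 µM final; Technique: high-content fluorescence imaging after fixation; Times: 48 h induction, 1 h compound, 30 min dex at 37 °C; Read-out: per-cell GR-EGFP intensity, nucleus versus surrounding cytoplasmic ring, well-averaged.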
Autophagy mod – modulators of autophagy; MEF GFP-LC3 puncta imaging; test concentration mostly 10 µM; calls only at 10 µM (by protocol); 190,000 tested, 0.98% active; AID 463193;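 active = percentage of spot-positive cells more than 3 SD above its plate mean, without a fluorescence outlier flag or 80% toxicity; inconclusive = no clear call, values can overlap the other calls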
HSV replic up – HSV replication enhancement | HSV replication augmentation in cells, fold increase | maximum fold increase | 220,000 tested, 0.005% active; in the data active = maximum fold increase above about 1.5; inconclusive = no clear call, values can overlap the other calls; tested in PC3 cells
zVAD death conf – confirmed blocker of zVAD induced death in L929 cells; shares compounds with L929 necroptosis; L929 zVAD-induced necroptosis rescue, ATP luminescence, 24 h; activation (protection from necroptosis), % at 10 µM; 760 tested, 16% active; AID 463117;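 active = mean protection from necroptosis of at least 50% over duplicate tests; inactive = mean protection below 50%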
Dynein confirm – dynein cargo transport inhibition, confirmation. shares compounds with Dynein transport. 3617.4 GR-EGFP nuclear translocation imaging, dexamethasone-induced. calls only at 20 µM. 1,000 tested, 69% active. AID 463116;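 active = inhibition of receptor movement into the nucleus at or above a set limit in both runs, with normal cell brightness and cell count; inconclusive = limit reached in only one run, brightness and count normal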;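 also: dexamethasone at 1 µM final in well for 30 min; nuclear minus cytoplasmic GR-EGFP mean intensity difference in channel 2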
Each line names hits and unclear results; the compound was inactive in the other large screens (follow-up assays come after a bar, where shown). In the library only some 1.8% were active in any assay of this set; here they are far more common.

C=CCN(c1ccccc1)S(=O)(=O)c1cccc(C(=O)OCC(=O)NCCOC)c1	none (no result: Autophagy mod)
S=c1sc2c(Cl)ncnc2n1-c1ccccc1	Dynein transport -4.03 | Dynein confirm active
CC1(C)CC(=O)C2=C(C1)Oc1nc3ccccc3cc1C2C(C#N)C#N (stereo not given)	L929 necroptosis 90.0, Dynein transport -4.39 | zVAD death conf inactive | Dynein confirm active
CCN1C/C(=C/c2cccc([N+](=O)[O-])c2)C(=O)/C(=C/c2cccc([N+](=O)[O-])c2)C1	Dynein transport -3.98 | Dynein confirm active
CCOc1ccc2noc3c2c1C(=O)c1ccccc1-3	Dynein transport -7.5, HSV replic up inconclusive | Dynein confirm active
CCOc1ccccc1C(=O)N[C@H](C(=O)OCc1cc([N+](=O)[O-])cc2c1OCOC2)C(C)C	none
CCN(CC)c1ccc(N=Cc2ccc([N+](=O)[O-])o2)cc1	Dynein transport -3.78 | Dynein confirm inconclusive
COc1ccc(CN2C(=O)C3C4C=CC(C4)C3C2=O)cc1 (stereo not given)	none
FC(F)(F)c1ccc(/C=N/N2CCN(Cc3cccc4ccccc34)CC2)cc1	none
CCOC(=O)CSc1ncnc2c(C(=O)OCC)c3n(c12)CCC3	none
CCCc1cc(NC(=O)CCl)n(-c2ccccc2)n1	Dynein transport -4 | Dynein confirm active
CCCCN1C(=O)/C(=C/C=C2\N(C)c3ccccc3C2(C)C)SC1=S	Autophagy mod active (no result: HSV replic up) | Dynein confirm inactive
CSC[C@@H]1NC(=S)N(c2ccc(C)cc2)C1=O	none
CN(C)c1ccc(/C=C/c2ccc3ccccc3n2)cc1	HSV replic up inconclusive (no result: Autophagy mod)
O=[N+]([O-])/C=C/c1cn(Cc2ccccc2)c2ccccc12	Dynein transport -4.62 | Dynein confirm inconclusive
O=C1CN(C(=O)Cn2ncc(Cl)c(Cl)c2=O)c2ccccc2N1	Dynein transport -6.8 | Dynein confirm active
CC(C)(C)c1cc(CN(CCO)CCO)cc(C(C)(C)C)c1O	Dynein transport -5.84 | Dynein confirm active
Cc1cc(C2=CC(C)(c3cc(C)oc3C)Nc3nc(C(F)(F)F)nn32)c(C)o1 (stereo not given)	Dynein transport -6.1 | Dynein confirm active
Cc1ccc2[nH]c(=O)c(CN(CCCO)S(=O)(=O)c3c(C)ccc4nsnc34)cc2c1	Dynein transport -5.94 | Dynein confirm inactive
COC(=O)CN1C(=O)N/C(=C/c2ccccc2OC)C1=O	none
O=C(Cc1csc(Nc2nc(=S)[nH]c3ccccc23)n1)NCc1ccc(Cl)cc1	none
COC(=O)c1cc(NC(=O)c2cccc(Cl)c2)c(=O)oc1/C=C/Nc1cc(C)cc(C)c1	Autophagy mod active, HSV replic up inconclusive | Dynein confirm active
CC(=O)C(Cl)C(=O)Nc1ccccc1 (stereo not given)	Dynein transport -4.19 | Dynein confirm inactive
Cc1ccc(CNC(=O)CSCc2ccc(F)cc2)cc1	none
CS(=O)(=O)c1ccc(C(=O)OCC(=O)NC2CCS(=O)(=O)C2)cc1[N+](=O)[O-] (stereo not given)	none
COC(=O)c1ccc2c(c1)C(C)(C)C(/C=C/c1ccc(O)cc1)=[N+]2C	Dynein transport -3.57 | Dynein confirm inconclusive
Cc1nnc(NC(=O)c2sc3nc(-c4cccs4)cc(C(F)(F)F)c3c2N)s1	Autophagy mod active, HSV replic up inconclusive | Dynein confirm inactive
OC(CNCCc1ccc(Cl)cc1)COc1ccc2ccccc2c1 (stereo not given)	Dynein transport -8.18 | Dynein confirm inactive
Cn1nc(C(=O)OCC(=O)NC2CCS(=O)(=O)C2)c2ccccc2c1=O (stereo not given)	none
Cc1cccc(NC(=O)CN2C(=O)N/C(=C/c3ccc(C)s3)C2=O)c1	HSV replic up inconclusive | Dynein confirm inconclusive
CCOC(=O)C=C(C(=O)OCC)C(=O)OCC	Dynein transport -4.25 | Dynein confirm active
Cc1ccc(C(=O)N2CCN(c3ccc([N+](=O)[O-])cc3-n3cccc3)CC2)cc1	none (no result: Autophagy mod)
COc1ccc(CC(=O)n2[nH]c(=O)cc(C)c2=O)cc1OC	Dynein transport -5.74 (no result: Autophagy mod) | Dynein confirm inconclusive
Cc1ccccc1C1C2=C(Nc3[nH]n(-c4ccccc4)c(=O)c31)c1ccccc1C2=O (stereo not given)	none
C=CCC(CC=C)(NC(=O)c1ccccc1C(=O)O)c1ccccc1	none
O=[N+]([O-])c1ccc(N/N=C/c2cn(Cc3ccc(F)cc3)c3ccccc23)nc1	Autophagy mod active (no result: HSV replic up) | Dynein confirm inconclusive
CCCCCn1c(=O)[nH]c2cc(C(=O)NCCCN(C)Cc3ccccc3)ccc2c1=O	none
c1cn2cc(CN3CCOCC3)nc2s1	none
CS(=O)(=O)c1cc([N+](=O)[O-])c(Sc2nc3ccccc3[nH]2)c([N+](=O)[O-])c1	Dynein transport -3.58 | Dynein confirm active
CC(NCC(O)COCCC12CC3CC(CC(C3)C1)C2)c1ccccc1 (stereo not given)	Dynein transport -5.18 | Dynein confirm inactive
O=C(CCl)Nc1cc(SCC(O)CO)cc([N+](=O)[O-])c1 (stereo not given)	L929 necroptosis 80.5, Dynein transport -5.93, Autophagy mod active | zVAD death conf 77.4 | Dynein confirm active
CCOc1cc(/C=C\[N+](=O)[O-])ccc1OCC(=O)N1CCOCC1	Dynein transport -5.67 | Dynein confirm active
CCOC(=O)c1c(-c2ccc(C)cc2)csc1NC(=O)/C(C#N)=C/c1ccc(O)c(OC)c1	Autophagy mod active, HSV replic up inconclusive | Dynein confirm inactive
C/C=C(\CS(=O)(=O)c1ccccc1)S(=O)(=O)c1ccccc1	Dynein transport -3.61 | Dynein confirm inconclusive
COc1ccc(C(=O)N(Cc2ccco2)Cc2cccs2)c(O)c1	none
O=C1c2ccccc2-c2onc3ccc(NCc4ccco4)c1c23	none | Dynein confirm inactive
CC(=O)C1=C(C)NC(SCC(=O)c2ccc(F)cc2)=C(C#N)C1c1ccco1 (stereo not given)	none
COC(=O)c1ccc(/C=N/OCC(=O)NC2CCCC(C)C2C)cc1 (stereo not given)	none
CCCC(=O)Nc1nc2ccc(OCC)cc2s1	none (no result: Autophagy mod)
Cn1cccc1Cc1nnc(SCC(=O)Nc2ccccc2F)n1CCc1ccccc1	none (no result: Autophagy mod)
CC(C)(C)c1cnnn1-c1ccc(C(=O)CCl)cc1	Dynein transport -4.09 | Dynein confirm active
Cc1ccc(-n2cc(-c3ccccc3)c3c(N4CCN(C)CC4)ncnc32)cc1	none
